Measured values: ChEMBL document CHEMBL1914368, “Imidazo[1,5-a]quinoxalines as irreversible BTK inhibitors for the treatment of rheumatoid arthritis” (Bioorg Med Chem Lett, 2011)
Calls of active or inactive are those of the source. The rule behind the calls is not given here.

How the values were obtained:
[1] = target: Serine/threonine-protein kinase mTOR (Homo sapiens) (UniProt P42345); assay: Inhibition of FRAP1 relative to control; conditions: concentration not given here
[2] = target: 3-phosphoinositide-dependent protein kinase 1 (Homo sapiens) (UniProt O15530); assay: Inhibition of PDK1 relative to control; conditions: concentration not given here
[3] = test system: Hepatocyte growth factor receptor (Homo sapiens), P08581 [M1250T]; assay: Inhibition of MET M1250T mutant relative to control; conditions: concentration not given here
[4] = AUC (0 to infinity) in mouse at 10 mg/kg, po; assay type: ADME, organism-based; parameters: time infinity, dose 10 mg/kg, route oral; conditions: plasma
[5] = target: Serine/threonine-protein kinase Chk2 (Homo sapiens) (UniProt O96017); assay: Inhibition of CHEK2 relative to control; conditions: concentration not given here
[6] = target: Tyrosine-protein kinase ABL2 (Homo sapiens) (UniProt P42684); assay: Inhibition of ABL2 relative to control; conditions: concentration not given here
[7] = target: RAC-alpha serine/threonine-protein kinase (Homo sapiens) (UniProt P31749); assay: Inhibition of AKT1 relative to control; conditions: concentration not given here
[8] = target: Tyrosine-protein kinase BTK (Homo sapiens, UniProt Q06187); assay: Inhibition of BTK autophosphorylation at PY223 in human Ramos B cells after 20 mins by Western blot analysis; assay type: cell-based
[9] = target: Tyrosine-protein kinase CSK (Homo sapiens) (UniProt P41240); assay: Inhibition of CSK relative to control; conditions: concentration not given here
[10] = target: Tyrosine-protein kinase Lyn (Homo sapiens, UniProt P07948); assay: Inhibition of LYN-A expressed in Sf9 cells after 60 mins by TR-FRET Assay
Mus musculus [11] = assay: Antiarthritic activity in DBA/1 JBomTac mouse collagen-induced arthritis model assessed as inhibition of disease progression at 10 mg/kg, po qd measured on day 7 to 22; assay type: functional, organism-based; parameters: dose 10 mg/kg
Outline: (§1)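 Semi-therapeutic collagen-induced arthritis model. Blinded paw scoring used a 0–4 scale, reported as mean and SEM. Comparison to vehicle used Student's t-test, P <0.05.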

Mus musculus [12] = assay: Antiarthritic activity in DBA/1 JBomTac mouse collagen-induced arthritis model assessed as inhibition of disease progression at 1 mg/kg, po qd measured on day 19 to 22; assay type: functional, organism-based; parameters: dose 1 mg/kg; outline: as §1
Mus musculus [13] = assay: Antiarthritic activity in DBA/1 JBomTac mouse collagen-induced arthritis model assessed as inhibition of disease progression at 3 mg/kg, po qd measured on day 5 to 22; assay type: functional, organism-based; parameters: dose 3 mg/kg; outline: as §1
Mus musculus [14] = assay: Antiarthritic activity in C57BL/6 mouse assessed as inhibition of T-independent type 2 antigen-induced IgG3 antibody titer production administered qd for 7 days by ELISA; assay type: functional, organism-based; conditions: C57BL6
Outline: (§2)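 Female C57BL/6 mice, 8–10 weeks old, immunized ip with NP(109)-Ficoll (TI-2 antigen). Compound or vehicle given po daily for 7 days, starting 1 day before immunization. Serum was collected 6 days after immunization, and NP-specific IgM and IgG3 titers were measured by ELISA.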

[15] = target: Tyrosine-protein kinase HCK (Homo sapiens) (UniProt P08631); assay: Inhibition of HCK relative to control; conditions: concentration not given here
[16] = target: Tyrosine-protein kinase Blk (Homo sapiens, UniProt P51451); assay: Inhibition of BLK relative to control
[17] = target: Tyrosine-protein kinase Lck (Homo sapiens, UniProt P06239); assay: Inhibition of C-terminal His6-tagged human full-length LCK expressed in Sf9 cells preincubated for 60 mins measured after 60 mins by TR-FRET Assay
[18] = target: Tyrosine-protein kinase Fer (Homo sapiens) (UniProt P16591); assay: Inhibition of FER relative to control; conditions: concentration not given here
[19] = Half life in mouse at 2 mg/kg, iv; assay type: ADME, organism-based; parameters: dose 2 mg/kg, route intravenous; conditions: in vivo
[20] = AUC (0 to infinity) in mouse at 2 mg/kg, iv; assay type: ADME, organism-based; parameters: time infinity, dose 2 mg/kg, route intravenous; conditions: plasma
[21] = Volume of distribution at steady state in mouse at 2 mg/kg, iv; assay type: ADME, organism-based; parameters: dose 2 mg/kg, route intravenous; conditions: in vivo, read-out: Vdss
Outline: (§3)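 Mouse pharmacokinetics from single dosing at 2 mg/kg iv and 10 mg/kg po. The study derived AUC, T1/2, clearance, Vss, Tmax, Cmax and oral bioavailability (%F) from the paired iv and po arms.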

[22] = target: Tyrosine-protein kinase ITK/TSK (Homo sapiens) (UniProt Q08881); assay: Inhibition of ITK relative to control; conditions: concentration not given here
Mus musculus [23] = assay: Antiarthritic activity in C57BL/6 mouse assessed as inhibition of T-independent type 2 antigen-induced NP-specific IgM antibody titer production administered qd for 7 days by ELISA; assay type: functional, organism-based; conditions: C57BL6; outline: as §2
[24] = target: Cytoplasmic tyrosine-protein kinase BMX (Homo sapiens) (UniProt P51813); assay: Inhibition of BMX relative to control; conditions: concentration not given here
[25] = target: Serine/threonine-protein kinase PLK1 (Homo sapiens) (UniProt P53350); assay: Inhibition of PLK1 relative to control; conditions: concentration not given here
[26] = target: Vascular endothelial growth factor receptor 3 (Homo sapiens) (UniProt P35916); assay: Inhibition of FLT4 relative to control; conditions: concentration not given here
[27] = target: Focal adhesion kinase 1 (Homo sapiens) (UniProt Q05397); assay: Inhibition of PTK2 relative to control; conditions: concentration not given here
Ephrin type-B receptor 3 = Ephrin type-B receptor 3 (Homo sapiens, UniProt P54753); assay: (§4) Inhibition of EPHB3 relative to control
[28] = target: Ephrin type-B receptor 3 (Homo sapiens) (UniProt P54753); assay: as §4; conditions: concentration not given here
[29] = Tmax in mouse at 10 mg/kg, po; assay type: ADME, organism-based; parameters: dose 10 mg/kg, route oral; conditions: in vivo; outline: as §3
[30] = target: Serine/threonine-protein kinase TBK1 (Homo sapiens) (UniProt Q9UHD2); assay: Inhibition of TBK1 relative to control; conditions: concentration not given here
[31] = target: Tyrosine-protein kinase FRK (Homo sapiens, UniProt P42685); assay: Inhibition of FRK relative to control
[32] = target: Glycogen synthase kinase-3 beta (Homo sapiens) (UniProt P49841); assay: Inhibition of GSK3B relative to control; conditions: concentration not given here
[33] = target: RAF proto-oncogene serine/threonine-protein kinase (Homo sapiens) (UniProt P04049); assay: Inhibition of RAF1 relative to control; conditions: concentration not given here
[34] = target: Mitogen-activated protein kinase 8 (Homo sapiens) (UniProt P45983); assay: Inhibition of MAPK8 relative to control; conditions: concentration not given here

Sequence of Tyrosine-protein kinase FRK (P42685 whole entry): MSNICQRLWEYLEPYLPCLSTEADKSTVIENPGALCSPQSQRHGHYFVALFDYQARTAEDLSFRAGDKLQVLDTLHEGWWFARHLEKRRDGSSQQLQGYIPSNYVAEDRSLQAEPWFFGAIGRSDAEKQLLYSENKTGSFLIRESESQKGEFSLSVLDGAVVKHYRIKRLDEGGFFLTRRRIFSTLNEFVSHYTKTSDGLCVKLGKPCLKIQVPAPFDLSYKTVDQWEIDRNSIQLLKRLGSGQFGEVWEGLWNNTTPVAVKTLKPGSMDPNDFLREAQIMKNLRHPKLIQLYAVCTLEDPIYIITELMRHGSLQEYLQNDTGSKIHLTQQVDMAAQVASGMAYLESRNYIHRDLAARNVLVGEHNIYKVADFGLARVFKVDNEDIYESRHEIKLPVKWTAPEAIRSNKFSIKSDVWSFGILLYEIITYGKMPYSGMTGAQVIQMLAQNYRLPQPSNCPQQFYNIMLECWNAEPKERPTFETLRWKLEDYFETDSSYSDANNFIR
Sequence of Hepatocyte growth factor receptor (Homo sapiens), P08581 [M1250T] (P08581 whole entry M1250T): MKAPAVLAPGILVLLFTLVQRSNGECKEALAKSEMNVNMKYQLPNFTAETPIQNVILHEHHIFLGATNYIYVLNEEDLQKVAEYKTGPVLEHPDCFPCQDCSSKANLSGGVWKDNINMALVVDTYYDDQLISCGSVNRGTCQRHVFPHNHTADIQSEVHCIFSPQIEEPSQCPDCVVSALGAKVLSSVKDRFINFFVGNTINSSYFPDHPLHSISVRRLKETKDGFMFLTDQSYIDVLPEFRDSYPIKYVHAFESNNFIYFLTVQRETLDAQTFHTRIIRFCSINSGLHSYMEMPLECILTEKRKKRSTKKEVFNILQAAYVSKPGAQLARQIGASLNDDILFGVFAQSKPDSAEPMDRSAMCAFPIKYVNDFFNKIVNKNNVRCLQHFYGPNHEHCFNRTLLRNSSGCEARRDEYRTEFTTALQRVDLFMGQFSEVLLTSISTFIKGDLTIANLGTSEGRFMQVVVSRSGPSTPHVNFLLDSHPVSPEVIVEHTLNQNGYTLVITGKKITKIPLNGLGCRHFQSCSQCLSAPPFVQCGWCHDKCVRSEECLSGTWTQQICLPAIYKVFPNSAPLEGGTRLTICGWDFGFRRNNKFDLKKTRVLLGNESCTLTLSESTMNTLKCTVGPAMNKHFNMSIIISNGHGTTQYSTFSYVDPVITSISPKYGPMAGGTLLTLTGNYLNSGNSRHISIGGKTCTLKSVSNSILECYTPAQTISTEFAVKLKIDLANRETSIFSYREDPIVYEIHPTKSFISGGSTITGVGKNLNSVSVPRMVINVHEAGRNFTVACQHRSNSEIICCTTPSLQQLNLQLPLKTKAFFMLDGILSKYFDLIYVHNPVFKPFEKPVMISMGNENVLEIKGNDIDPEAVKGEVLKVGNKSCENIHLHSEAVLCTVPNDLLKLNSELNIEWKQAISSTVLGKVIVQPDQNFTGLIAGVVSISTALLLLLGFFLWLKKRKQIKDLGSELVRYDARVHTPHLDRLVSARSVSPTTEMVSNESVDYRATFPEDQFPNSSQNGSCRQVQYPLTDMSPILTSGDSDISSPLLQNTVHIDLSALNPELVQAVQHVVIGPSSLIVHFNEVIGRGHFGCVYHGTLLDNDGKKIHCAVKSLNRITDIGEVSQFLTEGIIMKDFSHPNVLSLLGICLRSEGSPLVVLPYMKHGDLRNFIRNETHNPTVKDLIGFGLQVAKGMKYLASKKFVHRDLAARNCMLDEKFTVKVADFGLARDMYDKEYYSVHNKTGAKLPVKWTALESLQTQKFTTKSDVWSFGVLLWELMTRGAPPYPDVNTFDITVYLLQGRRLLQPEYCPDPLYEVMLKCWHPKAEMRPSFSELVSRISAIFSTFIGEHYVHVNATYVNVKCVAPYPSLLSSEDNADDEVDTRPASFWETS
Sequence of Tyrosine-protein kinase HCK (Homo sapiens) (P08631 2-526 limits assumed): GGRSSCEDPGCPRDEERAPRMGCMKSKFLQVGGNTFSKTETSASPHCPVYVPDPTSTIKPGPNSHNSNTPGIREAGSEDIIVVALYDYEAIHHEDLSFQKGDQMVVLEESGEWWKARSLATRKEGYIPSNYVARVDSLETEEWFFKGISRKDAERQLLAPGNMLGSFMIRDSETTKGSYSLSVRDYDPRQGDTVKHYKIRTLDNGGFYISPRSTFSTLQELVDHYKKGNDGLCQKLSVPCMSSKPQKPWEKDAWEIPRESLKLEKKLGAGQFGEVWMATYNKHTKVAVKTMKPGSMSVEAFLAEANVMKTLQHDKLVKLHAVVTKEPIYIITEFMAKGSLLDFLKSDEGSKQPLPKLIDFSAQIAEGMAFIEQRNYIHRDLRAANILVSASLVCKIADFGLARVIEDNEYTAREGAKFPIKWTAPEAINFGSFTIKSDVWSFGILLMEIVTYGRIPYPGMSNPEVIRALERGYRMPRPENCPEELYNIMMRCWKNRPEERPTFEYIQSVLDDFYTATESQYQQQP
Sequence of Glycogen synthase kinase-3 beta (Homo sapiens) (P49841 whole entry, looked up): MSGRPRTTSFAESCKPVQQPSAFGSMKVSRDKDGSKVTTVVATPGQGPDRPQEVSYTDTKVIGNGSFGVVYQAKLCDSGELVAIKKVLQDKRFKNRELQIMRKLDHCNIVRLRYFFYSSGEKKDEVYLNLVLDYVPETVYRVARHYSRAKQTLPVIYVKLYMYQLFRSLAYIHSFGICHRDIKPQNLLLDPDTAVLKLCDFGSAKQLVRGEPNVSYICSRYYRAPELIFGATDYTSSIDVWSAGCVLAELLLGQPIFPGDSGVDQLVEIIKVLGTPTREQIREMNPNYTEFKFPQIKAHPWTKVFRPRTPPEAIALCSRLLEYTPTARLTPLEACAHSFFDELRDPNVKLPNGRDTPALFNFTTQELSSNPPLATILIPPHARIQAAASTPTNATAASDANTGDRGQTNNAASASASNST
Sequence of RAC-alpha serine/threonine-protein kinase (Homo sapiens) (P31749 whole entry): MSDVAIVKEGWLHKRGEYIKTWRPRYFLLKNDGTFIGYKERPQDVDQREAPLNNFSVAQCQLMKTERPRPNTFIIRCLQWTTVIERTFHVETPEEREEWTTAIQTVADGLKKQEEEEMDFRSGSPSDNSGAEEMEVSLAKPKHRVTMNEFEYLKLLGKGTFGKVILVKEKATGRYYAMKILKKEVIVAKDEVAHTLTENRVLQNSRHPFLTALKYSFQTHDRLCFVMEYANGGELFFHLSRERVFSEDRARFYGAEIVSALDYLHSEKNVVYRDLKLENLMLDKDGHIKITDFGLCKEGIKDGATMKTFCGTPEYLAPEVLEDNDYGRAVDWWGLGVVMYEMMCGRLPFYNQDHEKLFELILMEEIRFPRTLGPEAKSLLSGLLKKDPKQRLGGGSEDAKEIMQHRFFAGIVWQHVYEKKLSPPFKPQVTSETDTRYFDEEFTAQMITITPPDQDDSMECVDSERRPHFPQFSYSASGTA
Sequence of Tyrosine-protein kinase CSK (Homo sapiens) (P41240 2-450 limits assumed): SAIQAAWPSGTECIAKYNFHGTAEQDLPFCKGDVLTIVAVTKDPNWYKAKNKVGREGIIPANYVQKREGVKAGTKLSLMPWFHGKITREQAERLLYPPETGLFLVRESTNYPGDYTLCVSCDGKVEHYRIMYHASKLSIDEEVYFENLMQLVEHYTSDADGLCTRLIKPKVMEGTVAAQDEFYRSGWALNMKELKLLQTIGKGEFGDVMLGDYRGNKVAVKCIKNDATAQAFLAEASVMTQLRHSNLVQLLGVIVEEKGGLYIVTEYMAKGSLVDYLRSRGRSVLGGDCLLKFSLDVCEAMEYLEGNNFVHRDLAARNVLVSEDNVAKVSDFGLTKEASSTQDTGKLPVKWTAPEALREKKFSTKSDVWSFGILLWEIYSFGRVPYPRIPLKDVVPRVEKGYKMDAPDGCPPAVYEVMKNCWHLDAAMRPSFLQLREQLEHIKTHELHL
Sequence of Tyrosine-protein kinase ITK/TSK (Homo sapiens) (Q08881 whole entry): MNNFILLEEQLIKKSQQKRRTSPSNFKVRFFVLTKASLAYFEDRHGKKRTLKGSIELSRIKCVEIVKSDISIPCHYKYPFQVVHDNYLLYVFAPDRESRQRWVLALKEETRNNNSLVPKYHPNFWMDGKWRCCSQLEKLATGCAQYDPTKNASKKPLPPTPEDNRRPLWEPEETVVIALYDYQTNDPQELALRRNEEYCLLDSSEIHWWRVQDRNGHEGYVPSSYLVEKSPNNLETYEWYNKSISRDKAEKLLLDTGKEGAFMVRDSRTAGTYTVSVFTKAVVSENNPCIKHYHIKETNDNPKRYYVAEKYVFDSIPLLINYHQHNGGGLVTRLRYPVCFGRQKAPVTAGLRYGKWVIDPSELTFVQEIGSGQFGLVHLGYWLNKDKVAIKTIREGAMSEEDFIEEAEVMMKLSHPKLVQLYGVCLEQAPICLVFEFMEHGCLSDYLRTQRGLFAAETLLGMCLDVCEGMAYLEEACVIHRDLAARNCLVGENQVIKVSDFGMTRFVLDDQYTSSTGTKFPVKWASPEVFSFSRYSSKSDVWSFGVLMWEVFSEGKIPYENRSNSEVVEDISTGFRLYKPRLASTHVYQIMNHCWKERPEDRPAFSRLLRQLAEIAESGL
Sequence of Serine/threonine-protein kinase PLK1 (Homo sapiens) (P53350 whole entry): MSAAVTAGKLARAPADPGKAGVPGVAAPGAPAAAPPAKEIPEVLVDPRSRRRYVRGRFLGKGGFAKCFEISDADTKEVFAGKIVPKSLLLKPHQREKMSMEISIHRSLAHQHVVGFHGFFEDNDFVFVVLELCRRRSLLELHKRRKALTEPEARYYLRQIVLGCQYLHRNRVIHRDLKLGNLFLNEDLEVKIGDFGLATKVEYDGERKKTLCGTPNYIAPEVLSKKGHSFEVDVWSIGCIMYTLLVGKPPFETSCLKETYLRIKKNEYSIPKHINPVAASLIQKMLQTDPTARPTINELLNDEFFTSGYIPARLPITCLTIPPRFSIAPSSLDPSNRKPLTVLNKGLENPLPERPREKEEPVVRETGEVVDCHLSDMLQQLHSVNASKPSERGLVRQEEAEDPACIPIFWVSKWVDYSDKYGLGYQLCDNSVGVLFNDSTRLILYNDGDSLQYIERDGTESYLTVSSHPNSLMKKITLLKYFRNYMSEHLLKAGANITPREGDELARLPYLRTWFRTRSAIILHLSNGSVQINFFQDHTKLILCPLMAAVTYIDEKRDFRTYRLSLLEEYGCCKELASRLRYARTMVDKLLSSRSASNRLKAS

- inhibition [1]: 0%
- inhibition [2]: 7%
- inhibition [3]: 5%
- AUC(0-inf) [4]: 876 ng·h/mL
- inhibition [5]: 19%
- inhibition [6]: 65%
- inhibition [7]: 4%
- IC50 [8]: 48 nM
- inhibition [9]: 15%
- IC50 [10]: 624 nM
- inhibition [15]: 5%
- IC50 [16]: 16 nM
- inhibition ([16]; concentration not given here): 109%
- IC50 [17]: 755 nM
- inhibition [18]: 7%
- half-life [19]: 1.5 h
- AUC(0-inf) [20]: 510 ng·h/mL
- Vd [21]: 6.2 L/kg
- inhibition [22]: 5%
- inhibition [24]: 100%
- inhibition [25]: 4%
- inhibition [26]: 6%
- inhibition [27]: -2%
- IC50 (Ephrin type-B receptor 3): 350 nM
- inhibition [28]: 50%
- Tmax [29]: 3 h
- inhibition [30]: -5%
- IC50 [31]: 611 nM
- inhibition ([31]; concentration not given here): 60%
- inhibition [32]: 6%
- inhibition [33]: 9%
- inhibition [34]: -3%
SMILES: Cc1ccccc1Nc1nc2cc(F)c(N(C)C(=O)/C=C/CN(C)C)cc2n2cncc12
- Activity (Mus musculus [11]): Active
- Activity (Mus musculus [12]): Active
- Activity (Mus musculus [13]): Active
- inhibition (Mus musculus [14]): Dose-dependent effect
- inhibition (Mus musculus [23]): Dose-dependent effect
